Experimental findings from ChEMBL document CHEMBL3351926, “Altertoxins with potent anti-HIV activity from Alternaria tenuissima QUE1Se, a fungal endophyte of Quercus emoryi” (Bioorg Med Chem, 2014) are described below.

Data set [1] is described as follows: Therapeutic index, ratio of CC50 for human A3.01 cells to IC50 for HIV1 infected in human A3.01 cells. It is filed as cell-based. The note with it: A3.01 cells (uninfected for CC50; HIV1-infected for IC50). In short, it runs like this: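 The index was calculated from A3.01 cytotoxicity data together with the IC50 for HIV-1 LAV replication in A3.01 cells. Replication was measured by supernatant reverse transcriptase assay 9 days post-infection on dose–response curves run in duplicate.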

Data set [2] deals with Human immunodeficiency virus 1. The experiment in a line: Antiviral activity against HIV1 infected in human A3.01 cells assessed as inhibition of viral replication at 1.5 ug/ml. Format: functional. In short, it runs like this:
(§1)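 A3.01 T lymphocytes were infected with HIV-1 LAV in the presence of compound at a single concentration, 1.5 or 0.5 μg/mL, chosen from the A3.01 cytotoxicity data. Supernatant virus was measured by reverse transcriptase assay, and inhibition was scored on the peak day of virus production. Controls were DMSO at a matching concentration, AZT at 10 and 20 μM, untreated infected cells and mock cells.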

Data set [3] deals with Human immunodeficiency virus 1. The experiment in a line: Antiviral activity against HIV1 infected in human A3.01 cells assessed as inhibition of viral replication. Format: functional, organism-based. Summed up: (§2)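 A3.01 T cells were infected with HIV-1 LAV in the presence of decreasing compound concentrations, lowered until viral replication reappeared. Virus in culture supernatants was measured by reverse transcriptase assay 9 days post-infection, the peak day for the untreated control. Replication was expressed as % of the untreated (concentration 0) control. Results are the mean and standard deviation of duplicate determinations, and IC50 was read from the dose–response curves.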

For data set [4], the system named is Human immunodeficiency virus 1. As to the kind of experiment: Antiviral activity against HIV1 infected in human A3.01 cells assessed as inhibition of viral replication at 0.5 ug/ml. It is filed as functional. Summed up: as §1
Data set [5] relates to Human immunodeficiency virus 1. The experiment in a line: Antiviral activity against HIV1 infected in human A3.01 cells assessed as complete inhibition of viral replication at 2.20 uM. It is filed as functional, organism-based. In short, it runs like this:
as §2

The test system of data set [6] is Human immunodeficiency virus 1. As to the kind of experiment: Antiviral activity against HIV1 infected in human A3.01 cells assessed as complete inhibition of viral replication at 20 uM. Format: functional, organism-based. In short, it runs like this: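 Human A3.01 T-lymphocytes infected with HIV-1 LAV strain while exposed to compound. Virus levels in culture supernatants measured by reverse transcriptase assay. Inhibition read on peak day of virus production, 9 days post-infection in the untreated control. Compared against untreated infected cells, DMSO vehicle at matching concentration, and uninfected mock cells.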

Data set [7] deals with Human immunodeficiency virus 1. The experiment in a line: Antiviral activity against HIV1 infected in human A3.01 cells assessed as complete inhibition of viral replication at 1.50 uM. It is filed as functional, organism-based. Summed up: as §2

SMILES strings stand for the structures. Calls of active or inactive are those of the source. The rule behind the calls is not given here.

`O=C1C[C@@H](O)[C@H]2c3c(ccc(O)c31)-c1ccc(O)c3c1[C@H]2[C@H]1O[C@H]1C3=O`: the selectivity ratio in data set [1] came out at 50. Also, in data set [2], the inhibition at 1.5 µg/mL came to 97%. For the same compound, the IC50 in data set [3] is 90 nM.
On to `O=C1CC[C@]2(O)c3c(ccc(O)c31)-c1ccc(O)c3c1[C@H]2[C@H]1O[C@H]1C3=O`, for which the selectivity ratio in data set [1] came out at 6.5. Moreover, the IC50 in data set [3] is 210 nM. Further, the inhibition at 0.5 µg/mL in data set [4] came out at 97%.
Consider `O=C1C[C@H](O)[C@@H]2c3c(ccc(O)c31)-c1ccc(O)c3c1[C@@]2(O)CCC3=O` [ALTERTOXIN I], for which, in data set [1], the selectivity ratio worked out at 3. Also, in data set [2], the inhibition at 1.5 µg/mL worked out at 97%. In addition, the IC50 in data set [3] was 1420 nM. In data set [5], the inhibition entry was “Active”.
For `O=C1C=C[C@H]2c3c(ccc(O)c31)-c1ccc(O)c3c1[C@H]2[C@H]1O[C@H]1C3=O`, the inhibition at 1.5 µg/mL in data set [2] was found to be 33%.
Regarding `Cc1cn([C@H]2C[C@H](N=[N+]=[N-])[C@@H](CO)O2)c(=O)[nH]c1=O`, the inhibition entry in data set [6] was “Active”.
On to `O=C1c2c(O)ccc3c2[C@H](c2ccc(O)c4c2[C@H]3[C@H]2O[C@H]2C4=O)[C@H]2O[C@@H]12`, for which, in data set [1], the selectivity ratio worked out at 15. Further, the inhibition result in data set [7] was “Active”. Besides, the inhibition at 1.5 µg/mL in data set [2] turned out to be 97%. The IC50 in data set [3] was found to be 290 nM.

One may read the inhibition as the percentage by which the read-out fell short of the control. The term IC50 denotes the concentration that inhibits the measured activity by half.
